Results published in ChEMBL document CHEMBL1122366, “Potential antiatherosclerotic agents. 3. Substituted benzoic and non benzoic acid analogues of cetaben” (1983).

Columns and labels:
[1] = tested on: Rattus norvegicus; test: In vivo triglyceride lowering activity when dosed as 0.01 % of the diet; format: functional
Summary of the method: (§1)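 Normal rats were dosed in the diet. Serum sterol and triglyceride levels were measured and expressed as the mean percent of control values. Significance versus control was reported at p < 0.05, 0.01 and 0.001.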

[2] = tested on: Rattus norvegicus; test: In vivo triglyceride lowering activity when dosed at 0.03 % of the diet; format: functional; summary of the method: as §1
[3] = tested on: Rattus norvegicus; test: In vivo sterol lowering activity at dose of 0.10 % of the diet; format: functional; summary of the method: as §1
[4] = tested on: Rattus norvegicus; test: In vivo sterol lowering activity when dosed as 0.03 % of the diet; format: functional; summary of the method: as §1
[5] = tested on: Rattus norvegicus; test: In vivo triglyceride lowering activity dosed at 0.10 % of the diet.; format: functional; summary of the method: as §1
[6] = tested on: Rattus norvegicus; test: In vivo sterol lowering activity when dosed as 0.01 % of the diet; format: functional; summary of the method: as §1
[7] = target: T1, Sterol O-acyltransferase 1 (Rattus norvegicus) (UniProt O70536); test: In vitro inhibition of acyl coenzyme A:cholesterol acyltransferase; design: concentration or dose not given beside the values; conditions: concentration not given here
T1 sequence (whole entry): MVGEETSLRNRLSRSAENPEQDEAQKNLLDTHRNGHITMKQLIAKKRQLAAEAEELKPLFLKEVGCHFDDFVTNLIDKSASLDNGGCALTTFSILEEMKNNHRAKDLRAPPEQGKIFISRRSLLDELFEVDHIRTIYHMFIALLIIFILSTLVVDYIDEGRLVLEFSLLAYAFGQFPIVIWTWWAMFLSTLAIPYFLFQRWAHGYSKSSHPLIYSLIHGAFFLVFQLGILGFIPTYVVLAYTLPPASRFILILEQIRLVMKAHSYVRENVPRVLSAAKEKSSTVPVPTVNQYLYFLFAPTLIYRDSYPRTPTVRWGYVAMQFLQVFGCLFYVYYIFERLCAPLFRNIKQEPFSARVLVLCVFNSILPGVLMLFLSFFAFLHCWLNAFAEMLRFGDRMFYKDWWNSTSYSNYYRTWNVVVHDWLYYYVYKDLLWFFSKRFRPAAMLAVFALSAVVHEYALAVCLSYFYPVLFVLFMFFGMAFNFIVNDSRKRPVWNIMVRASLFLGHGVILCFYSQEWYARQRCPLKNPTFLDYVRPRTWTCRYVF
Summary of the method: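 Enzyme fatty acyl-CoA:cholesterol acyltransferase (ACAT), assayed in vitro at a single drug concentration of 5.2 μg/mL. The value is the mean percent inhibition of enzyme activity.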

SMILES | serum triglyceride level, percent of control [1] [%] | serum triglyceride level, percent of control [2] [%] | serum sterol level, percent of control [3] [%] | serum sterol level, percent of control [4] [%] | serum triglyceride, percent of control [5] [%] | serum sterol level, % of control [6] [%] | inhibition [7] [%]
CCCCCCCCCCCCCCCCNc1ccc(CC(=O)O)cc1 | 76 | 81 | 87 | 87 | <63 | 93 | 
CCCCCCCCCCCCCCCCN(CC(=O)O)c1ccc(C(=O)O)cc1 | 105 | 100 | 93 | 109 | 99 | 105 | 
CCCCCCCCCCCCCCCCNc1ccc(C(=O)OCCN(C)C)cc1.Cl | 77 | 73 | 92 | <92 | <59 | 99 | 
CCCCCCCCCCCCCCCCN(C)c1ccc(C(=O)O)cc1 | <81 | <66 | 85 | 92 | 56 | 85 | 
CCCCCCCCCCCCCCCCNc1ccc(C(=O)O)cc1 [CETABEN] | <71 | <45 | <54 | <71 | <31 | <72 | 
CCCCCCCCCCCCCCCCNCc1ccc(C(=O)O)cc1 | 86 | 91 | <88 | <89 | 96 | 97 | 
CCCCCCCCCCCCCCCCN(CC)c1ccc(C(=O)[O-])cc1.[Na+] |  |  | 116 | 116 |  | 114 | 
CCCCCCCCCCCCCCCCN(CCCCCCCCCCCCCCCC)c1ccc(C(=O)O)c2ccccc12 | 100 | 99 | 101 | 109 | 112 | 111 | 
CCCCCCCCCCCCCCCCNc1ccc(C(=O)OC)cn1 |  |  | 114 | 108 |  |  | 
Br.CCCCCCCCCCCCCCCCNc1ccc(COC(C)=O)cc1 | 79 | 135 | <85 | 92 | 114 | 93 | 
CCCCCCCCCCCCCCCCN(C)c1ccc(C(=O)OCC)cc1 | <64 | <73 | <74 | 84 | 78 | <70 | 
C=CCOC(=O)c1ccc(NCCCCCCCCCCCCCCCC)cc1 |  | <60 | <81 | 103 | <70 | 94 | < 40
CCCCCCCCCCCCCCCCCCN(CC)c1ccc(C(=O)O)cc1 | 85 | 102 | 108 | 102 | 103 | 102 | 
CCCCCCCCCCCCCCCCCN(C)c1ccc(C(=O)O)cc1 | 98 | 134 | 98 | 98 | 109 | 97 | 
CCCCCCCCCCCCCCCCNc1ccc(C(=O)NS(=O)(=O)c2ccc(C)cc2)cc1 | <86 | <35 | <61 | <56 | <40 | 89 | 
CCCCCCCCCCCCCCCCNc1ccc(C(=O)O)c(Cl)c1 | 113 | 109 | 95 | 95 | 101 | 100 | 
CCCCCCCCCCCCCCCCNc1ccc(C(=O)CCC(=O)OC)cc1 |  | 93 | <84 | <81 | 86 |  | 7
CCCCCCCCCCCCCCCCNc1ccc(C(=O)N2CCCC2)cc1 | 75 |  | 101 | 98 | 95 | 113 | 59
CCCCCCCCCCCCCCCCNc1ccc(C(=O)OCC(COC)OC)cc1 (stereo not given) |  | 62 | 82 | 83 | 70 |  | < 24
CCCCCCCCCCCCCCCCN(C(=O)C(F)(F)F)c1ccc(C(=O)N2CCCCC2)cc1 |  |  | 92 |  | <68 |  | < 68
CCCCCCCCCCCCCCCCNc1ccc(C(=O)CC(=O)OC)cc1 |  |  | <84 |  | <47 |  | < 43
CCCCCCCCCCCCCCCCNc1ccc(C(N)=O)cc1 |  |  | <86 | 102 | 114 | 100 | 
CCCCCCCCCCCCCCCCNc1csc(C#N)c1 |  |  | 92 |  | 99 |  | < 41
CCCCCCCCCCCCCCCCN(C(C)=O)c1ccc(C(=O)OCC(O)COC(C)=O)cc1 (stereo not given) |  |  | 97 |  | 113 |  | 4
CCCCCCCCCCCCCCCCN(C(=O)C(F)(F)F)c1ccc(C(=O)NNC(C)=O)cc1 |  |  | <81 |  | <61 |  | < 50
CCCCCCCCCCCCCCCCNc1ccc(SCC(=O)OCC)cc1 |  |  | 99 |  | 126 |  | 13
CCCCCCCCCCCCCCCCNc1ccc(/C=N\N=C(\N)NCc2ccccc2)cc1 |  |  | 94 |  | <49 |  | 0
